{"source": "ChEMBL document CHEMBL1821727", "about": "“Design, synthesis, and pharmacological evaluation of novel hybrid compounds to treat sickle cell disease symptoms” (J Med Chem, 2011)", "key": {"[1]": {"test_system": "Mus musculus", "assay": "Antiinflammatory activity in Swiss albino mouse peritonitis model assessed as reduction in thioglycollate-induced of leukocyte migration at 300 umol/kg, po administered 1 hr before thioglycollate challenge measured after 4 hrs", "type": "functional, organism-based", "procedure,_shortened": "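Mice dosed at 300 μmol/kg po in arabic gum, then 1 h later given 1 mL 3% thioglycollate ip. Killed at 4 h, peritoneum washed with 1.5 mL cold PBS; exudate cells recovered and total cells counted in Neubauer chamber; exudate >98% neutrophils. Mean ± SEM, at least six animals, ANOVA/Dunnett vs vehicle.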"}, "[2]": {"test_system": "Salmonella typhimurium", "assay": "Mutagenic activity in Salmonella Typhimurium TA100 preincubated for 20 to 30 mins", "type": "toxicity, organism-based", "details": "salmonella enterica subsp. enterica serovar typhimurium"}, "[3]": {"test_system": "Salmonella typhimurium", "assay": "Mutagenic activity in Salmonella Typhimurium TA102 preincubated for 20 to 30 mins", "type": "toxicity, organism-based", "details": "salmonella enterica subsp. enterica serovar typhimurium"}, "[4]": {"test_system": "Mus musculus", "assay": "Antiinflammatory activity in Swiss albino mouse assessed as inhibition of capsaicin-induced ear edema at 300 umol/kg, po administered 1 hr before capsaicin challenge measured after 30 mins relative to control", "type": "functional", "procedure,_shortened": "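Female Swiss mice, 8 weeks old, groups of six; oral dosing at 300 μmol/kg as suspension in arabic gum, vehicle controls 10 mL/kg po; left ear given acetone. Killed 30 min after capsaicin; 7 mm ear punches weighed, edema = treated right minus untreated left ear weight; % inhibition vs vehicle control; mean ± SEM, n = 8, ANOVA/Dunnett.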"}, "[5]": {"test_system": "Blood", "assay": "Genotoxicity in mouse peripheral blood by micronucleus test", "type": "toxicity, tissue-based"}, "[6]": {"assay": "Antiinflammatory activity in knockout-transgenic sickle cell mouse monocytes assessed as inhibition of LPS-induced TNFalpha production at 100 uM administered 30 mins before LPS challenge […]", "type": "functional, Monocyte"}, "[7]": {"assay": "Antiinflammatory activity in knockout-transgenic sickle cell mouse monocytes assessed as inhibition of LPS-induced TNFalpha production at 300 uM administered 30 mins before LPS challenge […]", "type": "functional, Monocyte"}, "[8]": {"assay": "Antiinflammatory activity in knockout-transgenic sickle cell mouse monocytes assessed as inhibition of LPS-induced TNFalpha production at 1 uM administered 30 mins before LPS challenge […]", "type": "functional, Monocyte"}, "[9]": {"test_system": "Mus musculus", "assay": "Antinociceptive activity in Swiss albino mouse assessed as reduction in acetic acid-induced abdominal constrictions at 100 umol/kg, po administered 1 hr before acetic acid challenge measured for 20 mins relative to control", "type": "functional, Abdomen", "set-up": "scale not given: the % may be the effect or the level left", "procedure,_shortened": "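Constrictions counted for 20 min starting 10 min after injection; % inhibition vs vehicle group; mean ± SEM, 10 animals per group, Student's t test.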"}, "[10]": {"assay": "Antiinflammatory activity in knockout-transgenic sickle cell mouse monocytes assessed as TNFalpha level at 300 uM administered 30 mins before LPS challenge measured after […] by ELISA", "type": "functional, Monocyte", "procedure,_shortened": "(§1)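 Blood drawn by intracardiac puncture from anesthetized adult knockout-transgenic sickle cell mice; mononuclear cells isolated on Ficoll, adhered 2 h in DMEM + 10% calf serum (5% CO2, 37 °C), monocyte purity >90% by May-Giemsa. Compounds (100 or 300 μM; dexamethasone 1 μM) added 30 min before LPS 1 μg/mL; supernatant TNFα by ELISA after 20 h. Mean ± SEM, N ≥ 4 experiments.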"}, "[11]": {"assay": "Antiinflammatory activity in knockout-transgenic sickle cell mouse monocytes assessed as TNFalpha level at 100 uM administered 30 mins before LPS challenge measured after […] by ELISA", "type": "functional, Monocyte", "procedure,_shortened": "as §1"}}, "note": "The source made the active and inactive calls. The calls are words filed in the database; no cut-off is given here."}
{"smiles": "O=C1c2ccccc2C(=O)N1CO[N+](=O)[O-]", "values": [{"measurement": "Activity", "setting": "[1]", "result": "Active"}, {"measurement": "Activity", "setting": "[2]", "result": "Non-toxic"}, {"measurement": "Activity", "setting": "[3]", "result": "Non-toxic"}, {"measurement": "inhibition in vivo at 300 µmol/kg", "setting": "[4]", "result": 43, "unit": "%"}, {"measurement": "Activity", "setting": "[5]", "result": "Non-toxic"}]}
{"smiles": "O=C1c2ccccc2C(=O)N1c1cccc(CO[N+](=O)[O-])c1", "values": [{"measurement": "Activity", "setting": "[1]", "result": "Active"}, {"measurement": "inhibition (INH)", "setting": "[6]", "result": 45, "unit": "%"}, {"measurement": "Activity", "setting": "[2]", "result": "Non-toxic"}, {"measurement": "Activity", "setting": "[3]", "result": "Non-toxic"}, {"measurement": "inhibition (INH)", "setting": "[7]", "result": 91, "unit": "%"}, {"measurement": "inhibition in vivo at 300 µmol/kg", "setting": "[4]", "result": 65, "unit": "%"}, {"measurement": "Activity", "setting": "[5]", "result": "Non-toxic"}]}
{"smiles": "COc1ccc2c(c1)c(CC(=O)O)c(C)n2C(=O)c1ccc(Cl)cc1", "values": [{"measurement": "inhibition", "setting": "[4]", "result": "Active"}]}
{"smiles": "C[C@@H]1C[C@H]2[C@@H]3CCC4=CC(=O)C=C[C@]4(C)[C@@]3(F)[C@@H](O)C[C@]2(C)[C@@]1(O)C(=O)CO", "note": "[DEXAMETHASONE]", "values": [{"measurement": "inhibition (INH)", "setting": "[8]", "result": 83, "unit": "%"}]}
{"smiles": "O=C1c2ccccc2C(=O)N1c1ccc(CO[N+](=O)[O-])cc1", "values": [{"measurement": "Activity", "setting": "[9]", "result": 66, "unit": "%"}, {"measurement": "Activity", "setting": "[1]", "result": "Active"}, {"measurement": "inhibition (INH)", "setting": "[6]", "result": 67, "unit": "%"}, {"measurement": "Activity", "setting": "[2]", "result": "Non-toxic"}, {"measurement": "Activity", "setting": "[3]", "result": "Non-toxic"}, {"measurement": "inhibition (INH)", "setting": "[7]", "result": 84, "unit": "%"}, {"measurement": "inhibition in vivo at 300 µmol/kg", "setting": "[4]", "result": 43, "unit": "%"}, {"measurement": "Activity", "setting": "[5]", "result": "Non-toxic"}]}
{"smiles": "NC(=O)NO", "note": "[HYDROXYUREA]", "values": [{"measurement": "Activity", "setting": "[10]", "result": 579.8, "unit": "pg/mL"}, {"measurement": "Activity", "setting": "[11]", "result": 463.3, "unit": "pg/mL"}]}
{"smiles": "O=C1CCC(N2C(=O)c3ccccc3C2=O)C(=O)N1CO[N+](=O)[O-]", "note": "(stereo unspecified)", "values": [{"measurement": "Activity", "setting": "[1]", "result": "Active"}, {"measurement": "Activity", "setting": "[2]", "result": "Non-toxic"}, {"measurement": "Activity", "setting": "[3]", "result": "Non-toxic"}, {"measurement": "inhibition in vivo at 300 µmol/kg", "setting": "[4]", "result": 43, "unit": "%"}, {"measurement": "Activity", "setting": "[5]", "result": "Non-toxic"}]}
{"smiles": "O=C1c2ccccc2C(=O)N1c1ccc(CCO[N+](=O)[O-])cc1", "values": [{"measurement": "Activity", "setting": "[1]", "result": "Active"}, {"measurement": "Activity", "setting": "[2]", "result": "Non-toxic"}, {"measurement": "Activity", "setting": "[3]", "result": "Non-toxic"}, {"measurement": "inhibition in vivo at 300 µmol/kg", "setting": "[4]", "result": 43, "unit": "%"}, {"measurement": "Activity", "setting": "[5]", "result": "Non-toxic"}]}
{"smiles": "O=C1c2ccccc2C(=O)N1CCO[N+](=O)[O-]", "values": [{"measurement": "Activity", "setting": "[9]", "result": 25, "unit": "%"}, {"measurement": "Activity", "setting": "[1]", "result": "Active"}, {"measurement": "Activity", "setting": "[2]", "result": "Non-toxic"}, {"measurement": "Activity", "setting": "[3]", "result": "Non-toxic"}, {"measurement": "inhibition in vivo at 300 µmol/kg", "setting": "[4]", "result": 43, "unit": "%"}, {"measurement": "Activity", "setting": "[5]", "result": "Non-toxic"}]}
{"smiles": "Cc1c(N(C)CS(=O)(=O)O)c(=O)n(-c2ccccc2)n1C", "values": [{"measurement": "Activity", "setting": "[9]; Abdomen", "result": "inactive"}]}
